From ChEMBL document CHEMBL1137103, “4-Acylamino-and 4-ureidobenzamides as melanin-concentrating hormone (MCH) receptor 1 antagonists” (Bioorg Med Chem Lett, 2004)
pIC50: −log10 of the molar value.

Assays:
[1] = molecular target: T1, Melanin-concentrating hormone receptor 1 (Homo sapiens, UniProt Q99705); assay: Binding affinity against human Melanin-concentrating hormone receptor 1 stably transfected CHO cells was determined using [125I]MCH as radioligand; assay type: cell-based
Outline: (§1)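 Whole-cell binding in CHO cells expressing the human receptor with [125I]-MCH tracer. Nonspecific binding defined with 1 µM MCH. IC50 values from displacement by various concentrations of test compound.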

[2] = molecular target: T1, Melanin-concentrating hormone receptor 1; assay: Binding affinity against human Melanin-concentrating hormone receptor 1 stably transfected CHO cells was determined using scintillation proximity assay (SPA); assay type: cell-based
Outline: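 Scintillation proximity binding with CHO membranes incubated with PEI-treated WGA-coupled PVT SPA beads and tracer over various test-compound concentrations. Nonspecific binding defined with 1 µM MCH; IC50 derived.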

[3] = molecular target: T2, Melanin-concentrating hormone receptor 2 (Homo sapiens, UniProt Q969V1); assay: Binding affinity against human Melanin-concentrating hormone receptor 2 stably transfected CHO cells was determined using [125I]MCH as radioligand; assay type: cell-based; outline: as §1
[4] = molecular target: T1, Melanin-concentrating hormone receptor 1; assay: Antagonistic activity against human Melanin-concentrating hormone receptor 1 stably transfected CHO cells was determined using IP3 assay; assay type: functional, cell-based
Outline: (§2)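 CHO whole cells expressing the human receptor, labelled with 5 µCi [3H]-myo-inositol in inositol-free culture medium. Phosphatidylinositol turnover stimulated by submaximal MCH in the presence of increasing ligand concentrations. Generated [3H]-inositol phosphates purified on anion-exchange resin; IC50 derived.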

[5] = molecular target: T2, Melanin-concentrating hormone receptor 2; assay: Antagonistic activity against human Melanin-concentrating hormone receptor 2 stably transfected CHO cells was determined using IP3 assay; assay type: functional, cell-based; outline: as §2
[6] = molecular target: Mu-type opioid receptor (Homo sapiens) (UniProt P35372); assay: Inhibitory activity against Opioid receptor mu 1 at 10 uM
[7] = Inhibitory activity against 5-hydroxytryptamine 2C receptor
[8] = Inhibitory activity against Dopamine transporter; set-up: species or system Homo sapiens
[9] = molecular target: T3, Adenosine receptor A3 (Homo sapiens) (UniProt P0DMS8); assay: Inhibitory activity against Adenosine A3 receptor at 10 uM
T3 sequence (whole entry): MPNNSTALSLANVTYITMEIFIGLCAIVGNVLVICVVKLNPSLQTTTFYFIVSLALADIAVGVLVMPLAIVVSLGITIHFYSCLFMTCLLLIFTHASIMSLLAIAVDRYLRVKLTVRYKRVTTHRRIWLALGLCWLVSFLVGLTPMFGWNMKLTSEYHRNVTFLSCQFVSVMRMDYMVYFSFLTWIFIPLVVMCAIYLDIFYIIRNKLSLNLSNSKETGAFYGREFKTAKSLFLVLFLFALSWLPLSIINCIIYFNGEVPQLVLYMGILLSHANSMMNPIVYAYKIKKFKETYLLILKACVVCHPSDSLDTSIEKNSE

[10] = Inhibitory activity against 5-hydroxytryptamine 2A receptor
[11] = molecular target: D(1A) dopamine receptor (Homo sapiens) (UniProt P21728); assay: Inhibitory activity against Dopamine receptor D1 at 10 uM
[12] = molecular target: T4, Muscarinic acetylcholine receptor M1 (Homo sapiens) (UniProt P11229); assay: Inhibitory activity against Muscarinic acetylcholine receptor M1 at 10 uM
T4 sequence (whole entry): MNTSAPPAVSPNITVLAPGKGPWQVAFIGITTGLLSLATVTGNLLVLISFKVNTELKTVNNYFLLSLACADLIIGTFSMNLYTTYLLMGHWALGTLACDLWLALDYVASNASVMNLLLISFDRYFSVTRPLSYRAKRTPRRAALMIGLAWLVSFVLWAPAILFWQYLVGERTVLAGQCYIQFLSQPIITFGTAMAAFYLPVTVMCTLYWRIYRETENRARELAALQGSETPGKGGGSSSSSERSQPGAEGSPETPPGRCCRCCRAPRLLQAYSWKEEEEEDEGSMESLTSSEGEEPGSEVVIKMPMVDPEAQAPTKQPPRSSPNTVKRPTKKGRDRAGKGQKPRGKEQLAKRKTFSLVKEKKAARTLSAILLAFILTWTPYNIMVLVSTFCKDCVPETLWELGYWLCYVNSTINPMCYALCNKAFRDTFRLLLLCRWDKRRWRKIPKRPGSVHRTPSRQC

[13] = molecular target: Sodium-dependent noradrenaline transporter (Homo sapiens) (UniProt P23975); assay: Inhibitory activity against Norepinephrine transporter at 10 uM
[14] = Inhibitory activity against Histamine H2 receptor

T1 sequence (Q99705 whole entry): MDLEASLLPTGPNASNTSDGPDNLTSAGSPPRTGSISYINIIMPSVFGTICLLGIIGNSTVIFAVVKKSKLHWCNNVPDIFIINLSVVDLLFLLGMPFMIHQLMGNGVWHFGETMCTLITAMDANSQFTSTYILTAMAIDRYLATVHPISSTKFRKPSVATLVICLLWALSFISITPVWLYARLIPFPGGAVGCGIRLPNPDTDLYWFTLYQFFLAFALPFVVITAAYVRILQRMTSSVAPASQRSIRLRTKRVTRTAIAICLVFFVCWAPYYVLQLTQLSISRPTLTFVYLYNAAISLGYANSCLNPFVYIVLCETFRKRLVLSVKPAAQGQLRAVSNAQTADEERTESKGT
T2 sequence (Q969V1 whole entry): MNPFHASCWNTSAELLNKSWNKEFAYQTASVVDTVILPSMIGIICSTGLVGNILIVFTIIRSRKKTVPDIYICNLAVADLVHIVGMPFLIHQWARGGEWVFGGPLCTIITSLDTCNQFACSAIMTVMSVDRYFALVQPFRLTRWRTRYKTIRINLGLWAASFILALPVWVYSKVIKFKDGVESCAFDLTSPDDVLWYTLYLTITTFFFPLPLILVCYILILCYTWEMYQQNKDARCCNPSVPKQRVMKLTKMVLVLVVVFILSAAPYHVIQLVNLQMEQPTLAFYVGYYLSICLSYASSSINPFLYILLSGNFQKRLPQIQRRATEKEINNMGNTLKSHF
Sequence of Sodium-dependent noradrenaline transporter (Homo sapiens) (P23975 whole entry): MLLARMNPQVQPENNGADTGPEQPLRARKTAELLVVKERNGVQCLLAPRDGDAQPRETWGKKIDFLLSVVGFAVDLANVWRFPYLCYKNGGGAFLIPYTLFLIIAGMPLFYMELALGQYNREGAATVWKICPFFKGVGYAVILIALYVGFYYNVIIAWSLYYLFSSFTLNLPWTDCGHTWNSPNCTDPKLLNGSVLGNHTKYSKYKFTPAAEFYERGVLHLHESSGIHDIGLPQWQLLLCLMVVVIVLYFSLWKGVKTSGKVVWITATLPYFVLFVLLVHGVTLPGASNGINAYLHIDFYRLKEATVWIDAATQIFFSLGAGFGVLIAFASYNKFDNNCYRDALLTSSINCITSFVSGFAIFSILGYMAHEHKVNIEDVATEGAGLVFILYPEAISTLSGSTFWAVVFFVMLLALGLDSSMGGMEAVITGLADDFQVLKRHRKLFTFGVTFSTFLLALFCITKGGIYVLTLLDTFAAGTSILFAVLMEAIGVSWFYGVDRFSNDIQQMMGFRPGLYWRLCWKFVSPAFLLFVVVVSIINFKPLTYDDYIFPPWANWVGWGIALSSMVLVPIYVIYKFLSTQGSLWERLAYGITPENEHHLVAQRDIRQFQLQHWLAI
Sequence of Mu-type opioid receptor (Homo sapiens) (P35372 whole entry): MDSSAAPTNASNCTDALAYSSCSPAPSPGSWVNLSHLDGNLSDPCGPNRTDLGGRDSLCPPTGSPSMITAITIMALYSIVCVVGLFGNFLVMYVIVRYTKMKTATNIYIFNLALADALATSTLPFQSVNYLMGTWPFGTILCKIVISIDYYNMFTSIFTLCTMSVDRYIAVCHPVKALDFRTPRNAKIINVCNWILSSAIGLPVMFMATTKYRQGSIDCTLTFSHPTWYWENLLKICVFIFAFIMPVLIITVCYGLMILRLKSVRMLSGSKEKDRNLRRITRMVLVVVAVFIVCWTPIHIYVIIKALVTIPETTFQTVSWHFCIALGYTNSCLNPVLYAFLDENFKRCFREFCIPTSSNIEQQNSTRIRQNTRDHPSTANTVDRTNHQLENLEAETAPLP
Sequence of D(1A) dopamine receptor (Homo sapiens) (P21728 whole entry): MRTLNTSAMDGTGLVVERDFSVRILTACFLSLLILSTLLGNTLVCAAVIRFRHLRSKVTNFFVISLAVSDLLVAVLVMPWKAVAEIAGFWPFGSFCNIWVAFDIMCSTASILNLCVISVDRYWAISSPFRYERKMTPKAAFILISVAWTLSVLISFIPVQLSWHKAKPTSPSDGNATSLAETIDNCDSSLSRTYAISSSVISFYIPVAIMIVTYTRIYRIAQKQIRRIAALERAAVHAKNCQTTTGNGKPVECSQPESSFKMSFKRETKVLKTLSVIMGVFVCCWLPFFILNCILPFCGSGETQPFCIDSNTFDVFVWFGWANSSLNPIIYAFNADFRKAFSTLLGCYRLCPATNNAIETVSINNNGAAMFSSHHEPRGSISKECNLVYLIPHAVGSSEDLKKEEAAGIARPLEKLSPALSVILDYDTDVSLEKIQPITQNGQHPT

Row | Compound | pIC50 [1] | pIC50 [2] | pIC50 [4] | other results
1 | CCN(CC)CCNC(=O)c1ccc(-c2noc(-c3ccc(Oc4ccccc4)cc3)n2)cc1 | 5.61 |  |  | 
2 | COc1cc(NC(=O)c2ccc(-c3ccccc3)cc2)ccc1C(=O)NCCN1CCN(Cc2ccccc2)CC1 | 6.19 |  |  | 
3 | CCN(CC)CCNC(=O)c1ccc(NC(=O)Nc2ccc(C(=O)C(F)(F)F)cc2)cc1OC |  | 5.23 |  | 
4 | CCN(CC)CCNC(=O)c1ccc(NC(=O)Nc2ccc(OC(F)(F)F)cc2Br)cc1OC |  | 5.06 |  | 
5 | CCN(CC)CCN(C)C(=O)c1ccc(NC(=O)Nc2ccc(Oc3ccccc3)cc2)cc1 |  | 4.96 |  | 
6 | COc1cc(NC(=O)c2ccc(Oc3ccccc3)cc2)ccc1C(=O)NCCCN(C)C | 5.72 |  |  | 
7 | CCN(CC)CCNC(=O)c1ccc(NC(=O)Nc2cc(Cl)cc(Cl)c2)cc1OC |  | 5.32 |  | 
8 | CCN(CC)CCNC(=O)c1ccc(NC(=O)Nc2ccc(SC)cc2)cc1OC |  | 6.02 |  | 
9 | CCN(CC)CCNC(=O)c1ccc(NC(=O)N(C)c2ccc(Oc3ccccc3)cc2)cc1OC |  | 5.24 |  | 
10 | COc1cc(NC(=O)Nc2cccc(Oc3ccccc3)c2)ccc1C(=O)NCCCN1CCCCC1 | 7.70 |  | 7.52 | pIC50 [3]: < 4.00
11 | CCN(CC)CCNC(=O)c1ccc(NC(=O)Nc2ccc(Oc3ccccc3)cc2)cc1 |  | 5.46 |  | 
12 | CCN1CCCC1CNC(=O)c1ccc(-c2noc(-c3ccc(Oc4ccccc4)cc3)n2)cc1 (centres undefined) | 5.72 |  |  | 
13 | CCN(CC)CCNC(=O)c1ccc(NC(=O)c2ccc(-c3ccccc3)cc2)cc1OC | 6.43 |  |  | 
14 | CCN(CC)CCNC(=O)c1ccc(NC(=O)Nc2ccc(F)cc2)cc1OC |  | 4.80 |  | 
15 | COc1cc(NC(=O)Nc2ccc(Nc3ccccc3)cc2)ccc1C(=O)NCCCN1CCCCC1 | 6.07 |  | 5.84 | 
16 | CCN(CC)CCNC(=O)c1ccc(NC(=O)Nc2ccc(OC(F)(F)F)cc2)cc1 | 7.22 |  | 6.60 | pIC50 [5]: < 4.00; pIC50 [3]: < 4.00
17 | CCN1CCCC1CNC(=O)c1ccc(NC(=O)Nc2ccc(Oc3ccccc3)cc2)cc1 (centres undefined) | 6.60 |  | 5.89 | pIC50 [3]: 5.20
18 | CCN(CC)CCNC(=O)c1cc(Cl)c(NC(=O)Nc2ccc(Oc3ccccc3)cc2)cc1OC |  | < 4.00 |  | 
19 | CCN(CC)CCN(C)C(=O)c1ccc(NC(=O)Nc2ccc(Oc3ccccc3)cc2)cc1OC |  | < 4.00 |  | 
20 | COc1cc(NC(=O)Nc2cccc(Nc3ccccc3)c2)ccc1C(=O)NCCCN1CCCCC1 | 8.09 |  | 7.60 | pIC50 [3]: 5.00
21 | COc1cc(NC(=O)Nc2ccc(Oc3ccccc3)cc2)ccc1C(=O)NCCCN1CCCCC1 | 7.30 |  |  | pIC50 [5]: < 4.00; pIC50 [3]: 5.00
22 | O=C(Nc1ccc(Oc2ccccc2)cc1)Nc1ccc(C(=O)NCCN2CCN(Cc3ccccc3)CC2)cc1 | 6.85 |  | 5.24 | pIC50 [3]: 5.54
23 | CCN(CC)CCNC(=O)c1ccc(NC(=O)Nc2cccc(OC(F)(F)F)c2)cc1OC |  | 5.60 |  | 
24 | COc1cc(NC(=O)Nc2ccccc2Oc2ccccc2)ccc1C(=O)NCCCN1CCCCC1 | < 5.00 |  |  | 
25 | COc1cc(NC(=O)c2ccc(-c3ccccc3)cc2)ccc1C(=O)NC1CCN(Cc2ccccc2)CC1 | 6.89 |  |  | 

Row | Compound | pIC50 [1] | pIC50 [2] | pIC50 [4] | other results
26 | CCN(CC)CCNC(=O)c1ccc(NC(=O)Nc2ccc(Cl)c(Cl)c2)cc1OC |  | 6.15 |  | 
27 | CCN(CC)CCNC(=O)c1ccc(NC(=O)Nc2ccc(SC(F)(F)F)cc2)cc1OC |  | 6.70 |  | 
28 | COc1cc(NC(=O)c2ccc(-c3ccccc3)cc2)ccc1C(=O)NCCCN(C)C | 6.19 |  | 5.28 | pIC50 [3]: < 4.00
29 | CCN(CC)CCNC(=O)c1ccc(NC(=O)Nc2ccc(C(F)(F)F)cc2)cc1 | 8.28 |  | 6.77 | 
30 | CCN(CC)CCNC(=O)c1ccc(NC(=O)Nc2ccc(F)c(Cl)c2)cc1OC |  | 5.41 |  | 
31 | CCN(CC)CCNC(=O)c1ccc(NC(=O)Nc2ccccc2)cc1OC |  | < 4.00 |  | 
32 | CCN(CC)CCNC(=O)c1ccc(NC(=O)Nc2cc(OC)cc(OC)c2)cc1OC |  | 4.74 |  | 
33 | CCN(CC)CCNC(=O)c1ccc(NC(=O)Nc2ccc(C(C)=O)cc2)cc1OC |  | 4.89 |  | 
34 | CCN(CC)CCNC(=O)c1ccc(NC(=O)Nc2ccc(Br)cc2)cc1OC |  | 6.60 |  | 
35 | COc1cc(NC(=O)Nc2cccc(Oc3ccccc3)c2)ccc1C(=O)NCCCN1CCOCC1 | 7.15 |  | 6.96 | inhibition [6]: 48%; pIC50 [5]: < 4.00; pIC50 [7]: 5.89; pIC50 [8]: 5.82; inhibition [9]: 48%; pIC50 [3]: < 4.00; pIC50 [10]: 6.17; inhibition [11]: 57%; inhibition [12]: 64%; inhibition [13]: 68%; pIC50 [14]: 5.74
36 | CCN(CC)CCNC(=O)c1ccc(NC(=O)c2ccc(Oc3ccccc3)cc2)cc1OC | 5.71 |  | 5.17 | 
37 | CN(C)CCNC(=O)c1ccc(NC(=O)c2ccc(-c3ccccc3)cc2)cc1 | < 4.00 |  |  | 
38 | CCN(CC)CCNC(=O)c1ccc(N2CCN(c3ccc(Oc4ccccc4)cc3)C2=O)cc1OC |  | < 4.00 |  | 
39 | CCOc1cc(NC(=O)Nc2ccc(Oc3ccccc3)cc2)ccc1C(=O)NCCN(CC)CC | 6.62 |  | 5.71 | 
40 | CCN(CC)CCNC(=O)c1ccc(NC(=O)Nc2ccc(C#N)cc2)cc1OC |  | 5.49 |  | 
41 | COc1cc(NC(=O)c2ccc(-c3ccccc3)cc2)ccc1C(=O)NCCN(C)C | 5.62 |  | 4.92 | pIC50 [3]: < 4.00
42 | CCN(CC)CCNC(=O)c1ccc(N(C)C(=O)Nc2ccc(Oc3ccccc3)cc2)cc1OC |  | 6.27 |  | 
43 | CCN(CC)CCNC(=O)c1ccc(NC(=O)Nc2ccc(Oc3ccccc3)cc2)cc1OC | 6.85 | 6.14 | 6.06 | 
44 | CCN(CC)CCNC(=O)c1ccc(NC(=O)Nc2ccc(C(F)(F)F)cc2)cc1OC | 7.70 | 7.30 | 6.77 | pIC50 [3]: < 4.00
45 | CCN(CC)CCNC(=O)c1ccc(NC(=O)Nc2cccc(SC)c2)cc1OC |  | 5.33 |  | 
46 | COc1cc(NC(=O)Nc2ccc(-c3ccccc3)cc2)ccc1C(=O)NCCCN(C)C | 5.83 | 5.04 |  | 
47 | CCN(CC)CCNC(=O)c1ccc(N(C)C(=O)N(C)c2ccc(Oc3ccccc3)cc2)cc1OC |  | < 4.00 |  | 
48 | CCN(CC)CCNC(=O)c1ccc(NC(=O)Nc2cccc(C(F)(F)F)c2)cc1OC |  | 5.10 |  | 
49 | CCN1CCCC1CNC(=O)c1ccc(NC(=O)Nc2ccc(Oc3ccccc3)cc2)cc1OC (centres undefined) | 6.28 |  | 5.46 | 
